According to ChEMBL document CHEMBL5058577, “EUbOPEN Chemogenomics Library 2 (Multiplex)” (2022):

System: U2OS
Test: Multiplex assay against U2OS
Assay type: toxicity, cell-based
Details: human
Method in brief: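 Per cents of healthy-nucleus cells form the tubulin, mitochondrial-mass and membrane-permeability phenotype values. Live cells were stained at seeding with Hoechst33342, BioTracker Green Microtubule Cytoskeleton Dye, MitoTracker Red and Annexin V Alexa Fluor 680. After compound addition they were imaged on a CQ1 microscope at 37°C and 5% CO2, and CellPathfinder machine-learning gating split them into Hoechst high-intensity objects or normal cells, normal cells into healthy, pyknosed or fragmented nuclei, and pyknosed cells into mitotic or apoptotic.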

[1] = 12 h, 1 µM, compound concentration 1 uM, replicate 1
[2] = 12 h, 1 µM, compound concentration 1 uM, replicate 2
[3] = 12 h, 10 µM, compound concentration 10 uM, replicate 1
[4] = 12 h, 10 µM, compound concentration 10 uM, replicate 2
[5] = 24 h, 1 µM, compound concentration 1 uM, replicate 1
[6] = 24 h, 1 µM, compound concentration 1 uM, replicate 2
[7] = 24 h, 10 µM, compound concentration 10 uM, replicate 1
[8] = 24 h, 10 µM, compound concentration 10 uM, replicate 2
[9] = 48 h, 1 µM, compound concentration 1 uM, replicate 1
[10] = 48 h, 1 µM, compound concentration 1 uM, replicate 2
[11] = 48 h, 10 µM, compound concentration 10 uM, replicate 1
[12] = 48 h, 10 µM, compound concentration 10 uM, replicate 2

O=C(NCCN1CCC(n2c(=O)[nH]c3cc(Cl)ccc32)CC1)c1ccc(F)cc1 [HALOPEMIDE]
Population Apoptotic (%) [1]: 95% | Population Fragmented Nuclei (%) [1]: 24% | Population Healthy Nuclei (%) [1]: 65% | Population Hoechst High Intensity Objects (%) [1]: 1% | Population Membrane Permeable-Phenotype (%) [1]: 6% | Population Mitochondria Different-Phenotype (%) [1]: 1% | Population Mitotic Cells (%) [1]: 4% | Population Normal (%) [1]: 98% | Population Pyknosed Nuclei (%) [1]: 10% | Population Tubulin-Different-Phenotype (%) [1]: 2% | Total Cell Count [1]: 209 | Population Apoptotic (%) [2]: 50% | Population Fragmented Nuclei (%) [2]: 13% | Population Healthy Nuclei (%) [2]: 79% | Population Hoechst High Intensity Objects (%) [2]: 0% | Population Membrane Permeable-Phenotype (%) [2]: 7% | Population Mitochondria Different-Phenotype (%) [2]: 2% | Population Mitotic Cells (%) [2]: 50% | Population Normal (%) [2]: 100% | Population Pyknosed Nuclei (%) [2]: 7% | Population Tubulin-Different-Phenotype (%) [2]: 3% | Total Cell Count [2]: 105 | Population Apoptotic (%) [3]: 68% | Population Fragmented Nuclei (%) [3]: 19% | Population Healthy Nuclei (%) [3]: 65% | Population Hoechst High Intensity Objects (%) [3]: 4% | Population Membrane Permeable-Phenotype (%) [3]: 23% | Population Mitochondria Different-Phenotype (%) [3]: 11% | Population Mitotic Cells (%) [3]: 31% | Population Normal (%) [3]: 95% | Population Pyknosed Nuclei (%) [3]: 15% | Population Tubulin-Different-Phenotype (%) [3]: 15% | Total Cell Count [3]: 244 | Population Apoptotic (%) [4]: 61% | Population Fragmented Nuclei (%) [4]: 12% | Population Healthy Nuclei (%) [4]: 78% | Population Hoechst High Intensity Objects (%) [4]: 1% | Population Membrane Permeable-Phenotype (%) [4]: 26% | Population Mitochondria Different-Phenotype (%) [4]: 32% | Population Mitotic Cells (%) [4]: 38% | Population Normal (%) [4]: 98% | Population Pyknosed Nuclei (%) [4]: 8% | Population Tubulin-Different-Phenotype (%) [4]: 27% | Total Cell Count [4]: 152 | Population Apoptotic (%) [5]: 91% | Population Fragmented Nuclei (%) [5]: 22% | Population Healthy Nuclei (%) [5]: 68% | Population Hoechst High Intensity Objects (%) [5]: 1% | Population Membrane Permeable-Phenotype (%) [5]: 6% | Population Mitochondria Different-Phenotype (%) [5]: 1% | Population Mitotic Cells (%) [5]: 8% | Population Normal (%) [5]: 98% | Population Pyknosed Nuclei (%) [5]: 9% | Population Tubulin-Different-Phenotype (%) [5]: 1% | Total Cell Count [5]: 241 | Population Apoptotic (%) [6]: 81% | Population Fragmented Nuclei (%) [6]: 15% | Population Healthy Nuclei (%) [6]: 72% | Population Hoechst High Intensity Objects (%) [6]: 0% | Population Membrane Permeable-Phenotype (%) [6]: 10% | Population Mitochondria Different-Phenotype (%) [6]: 3% | Population Mitotic Cells (%) [6]: 18% | Population Normal (%) [6]: 99% | Population Pyknosed Nuclei (%) [6]: 12% | Population Tubulin-Different-Phenotype (%) [6]: 8% | Total Cell Count [6]: 132 | Population Apoptotic (%) [7]: 75% | Population Fragmented Nuclei (%) [7]: 17% | Population Healthy Nuclei (%) [7]: 64% | Population Hoechst High Intensity Objects (%) [7]: 2% | Population Membrane Permeable-Phenotype (%) [7]: 15% | Population Mitochondria Different-Phenotype (%) [7]: 10% | Population Mitotic Cells (%) [7]: 25% | Population Normal (%) [7]: 97% | Population Pyknosed Nuclei (%) [7]: 18% | Population Tubulin-Different-Phenotype (%) [7]: 7% | Total Cell Count [7]: 271 | Population Apoptotic (%) [8]: 63% | Population Fragmented Nuclei (%) [8]: 16% | Population Healthy Nuclei (%) [8]: 71% | Population Hoechst High Intensity Objects (%) [8]: 3% | Population Membrane Permeable-Phenotype (%) [8]: 26% | Population Mitochondria Different-Phenotype (%) [8]: 23% | Population Mitotic Cells (%) [8]: 36% | Population Normal (%) [8]: 96% | Population Pyknosed Nuclei (%) [8]: 12% | Population Tubulin-Different-Phenotype (%) [8]: 21% | Total Cell Count [8]: 159 | Population Apoptotic (%) [9]: 68% | Population Fragmented Nuclei (%) [9]: 16% | Population Healthy Nuclei (%) [9]: 75% | Population Hoechst High Intensity Objects (%) [9]: 2% | Population Membrane Permeable-Phenotype (%) [9]: 4% | Population Mitochondria Different-Phenotype (%) [9]: 2% | Population Mitotic Cells (%) [9]: 32% | Population Normal (%) [9]: 97% | Population Pyknosed Nuclei (%) [9]: 7% | Population Tubulin-Different-Phenotype (%) [9]: 2% | Total Cell Count [9]: 337 | Population Apoptotic (%) [10]: 95% | Population Fragmented Nuclei (%) [10]: 17% | Population Healthy Nuclei (%) [10]: 69% | Population Hoechst High Intensity Objects (%) [10]: 1% | Population Membrane Permeable-Phenotype (%) [10]: 9% | Population Mitochondria Different-Phenotype (%) [10]: 5% | Population Mitotic Cells (%) [10]: 4% | Population Normal (%) [10]: 98% | Population Pyknosed Nuclei (%) [10]: 12% | Population Tubulin-Different-Phenotype (%) [10]: 6% | Total Cell Count [10]: 187 | Population Apoptotic (%) [11]: 81% | Population Fragmented Nuclei (%) [11]: 15% | Population Healthy Nuclei (%) [11]: 69% | Population Hoechst High Intensity Objects (%) [11]: 3% | Population Membrane Permeable-Phenotype (%) [11]: 10% | Population Mitochondria Different-Phenotype (%) [11]: 5% | Population Mitotic Cells (%) [11]: 18% | Population Normal (%) [11]: 96% | Population Pyknosed Nuclei (%) [11]: 14% | Population Tubulin-Different-Phenotype (%) [11]: 5% | Total Cell Count [11]: 382 | Population Apoptotic (%) [12]: 77% | Population Fragmented Nuclei (%) [12]: 13% | Population Healthy Nuclei (%) [12]: 67% | Population Hoechst High Intensity Objects (%) [12]: 6% | Population Membrane Permeable-Phenotype (%) [12]: 16% | Population Mitochondria Different-Phenotype (%) [12]: 12% | Population Mitotic Cells (%) [12]: 22% | Population Normal (%) [12]: 93% | Population Pyknosed Nuclei (%) [12]: 18% | Population Tubulin-Different-Phenotype (%) [12]: 6% | Total Cell Count [12]: 197
